How the values were obtained:
PD-L1 in HCT116 cells = PD-L1 in HCT116 cells (Homo sapiens, UniProt Q9NZQ7); assay: Immunofluorescence; type: cell-based; conditions: HCT116, incubation for 10 h, LSCM
Outline: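 HCT116 colon cancer cells were exposed to test peptide carrying an N-terminal Arg6 cell-penetrating hexamer, or to an Arg6-tagged random-sequence control peptide. PD-L1 was labelled with red dye and HSC70 or LAMP2 with green dye, and cells were imaged by laser scanning confocal microscopy (10 h incubation stated for the HSC70 pairing). Intensity profiles were plotted along a line, with colocalization given as Pearson's R.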

[1] = system: PD-L2, B7H3 (CD276), B7H4, Vista; assay: Western blot of other PD-L1 family proteins in HCT116; type: cell-based; conditions: 5μM Arg6-MPHP, HCT116, WB

PD-L1 in HCT116 cells, sequence (Q9NZQ7 19-290): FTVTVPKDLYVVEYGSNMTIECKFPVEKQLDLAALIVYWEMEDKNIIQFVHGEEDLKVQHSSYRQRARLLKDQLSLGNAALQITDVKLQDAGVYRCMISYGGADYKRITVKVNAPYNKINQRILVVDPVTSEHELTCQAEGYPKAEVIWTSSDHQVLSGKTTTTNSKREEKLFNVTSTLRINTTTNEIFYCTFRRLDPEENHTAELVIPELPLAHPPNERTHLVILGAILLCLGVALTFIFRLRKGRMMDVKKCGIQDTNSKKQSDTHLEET

SMILES: C[C@H](O)[C@@H](NC(=O)[C@H]1CCCN1C(=O)[C@@H](CCCCN)NC(=O)[C@@H](CO)NC(=O)[C@@H](Cc1ccc(O)cc1)NC(=O)[C@@H](CC(N)=O)NC(=O)CCOCCOCCOCCNC(=O)[C@H](CCC(N)=O)NC(=O)[C@H](CCCNC(=N)N)NC(=O)[C@H](Cc1ccccc1)NC(=O)[C@H](CCC(=O)O)NC(=O)[C@H](CCCCN)NC(=O)[C@H](CS)NC(=O)[C@H](CCCNC(=N)N)NC(=O)[C@H](CCCNC(=N)N)NC(=O)[C@H](CCCNC(=N)N)NC(=O)[C@H](CCCNC(=N)N)NC(=O)[C@H](CCCNC(=N)N)NC(=O)[C@@H](N)CCCNC(=N)N)C(=O)N[C@H](CC(=O)O)C(=O)N[C@H](CCCNC(=N)N)C(=O)N[C@H](CCC(N)=O)C(=O)N[C@H](Cc1ccc(O)cc1)C(=O)N[C@H](Cc1c[nH]cn1)C(=O)N[C@H](Cc1ccccc1)C(=O)O [Arg6-MPHP]
- colocalization of PD-L1 and HSC70 (PD-L1 in HCT116 cells): conspicuous colocalization
- impact on other PD-L1 family proteins (PD-L2, B7H3 (CD276), B7H4, Vista) [1]: negligible

From paper PMC11319731 (Nature Communications, 2024)
